Measurements reported in ChEMBL document CHEMBL1140697, “Synthesis and evaluation in monkey of two sensitive 11C-labeled aryloxyanilide ligands for imaging brain peripheral benzodiazepine receptors in vivo” (J Med Chem, 2008).

What was measured:
[1] = target: Translocator protein (Rattus norvegicus, UniProt P16257); test: Binding affinity to PBR in Sprague-Dawley rat mitochondrial tissue
[2] = Binding affinity to PBR in rhesus monkey mitochondrial tissue; design: species or system Macaca mulatta
How it was run: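 Mitochondrial fractions (rat, rhesus monkey or human) were incubated with [³H]PK 11195 (0.38 nM final) and eight test-ligand concentrations for 2 h at 4 °C. Samples were filtered on PEI-presoaked GF/B filters, washed with ice-cold buffer and counted. Nonspecific binding was taken at the top inhibitor level (0.1–0.3 µM). Triplicate curves were run in two independent experiments. IC₅₀ was converted to K_i by Cheng–Prusoff, using K_D from homologous PK 11195 displacement.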

[3] = target: Translocator protein (Homo sapiens, UniProt P30536); test: Binding affinity to PBR in human mitochondrial tissue
[4] = Lipophilicity, log D of the compound; format: physicochemical; conditions: octanol/water
How it was run: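 The ¹¹C-ligand (~300 µCi) in saline with 5% ethanol was mixed with sodium phosphate buffer (0.15 M, pH 7.4). Six 1 mL aliquots were each vortexed 1 min with buffer-pre-equilibrated n-octanol, centrifuged 1 min, and 200 µL of each phase was γ-counted. Aqueous counts were corrected by radio-HPLC for the unchanged fraction. LogD = log(cpm octanol/corrected cpm aqueous); mean ± SD of six determinations.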

[5] = test system: Plasma; test: Biodistribution in rat plasma at 1.43 mCi, iv after 30 mins; format: ADME, organism-based; conditions: in vivo, 0.5 h
How it was run: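 Rats received the ¹¹C-radioligand iv with varying carrier mass (µg/kg) and were sampled 30 min later. Plasma and brain homogenate were extracted into acetonitrile and analysed by reverse-phase radio-HPLC (C18; MeOH/H₂O/Et₃N, 1.5 mL/min), reporting % radioactivity as unchanged radioligand. Extraction recovery was recorded. Replicate HPLC analyses were run on one sample per rat.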

[6] = test system: Plasma; test: Drug level in rhesus monkey plasma assessed as cell distribution; format: ADME, cell-free, Macaca mulatta
[7] = Stability in sodium phosphate buffer at pH 7.4 after 2.5 hrs; format: physicochemical; conditions: read-out: Stability
How it was run: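 Radioligand stored in 0.15 M sodium phosphate buffer, pH 7.4, for 2.5 h; radiochemical stability measured by radio-HPLC as percent of radioactivity remaining as unchanged radioligand; n = 4.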

[8] = Biodistribution in rhesus monkey plasma free fraction of blood; format: ADME, organism-based, Macaca mulatta
[9] = test system: Plasma; test: Drug level in rhesus monkey plasma; format: ADME, cell-free, Macaca mulatta
[10] = Stability in monkey whole blood >30 mins; format: ADME, tissue-based, Macaca mulatta; conditions: rhesus monkey, read-out: Stability
How it was run: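 The radioligand was incubated with monkey blood for >30 min. Radioactivity extracted from the plasma was analysed by radio-HPLC to give the percentage of unchanged radioligand, reported as mean ± SD.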

Chain of Translocator protein (Homo sapiens, UniProt P30536) (P30536 whole entry): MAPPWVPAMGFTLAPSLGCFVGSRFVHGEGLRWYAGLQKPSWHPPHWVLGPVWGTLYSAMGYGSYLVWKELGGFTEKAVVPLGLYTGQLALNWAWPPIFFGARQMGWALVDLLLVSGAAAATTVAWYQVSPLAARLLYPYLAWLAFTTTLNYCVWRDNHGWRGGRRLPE
Chain of Translocator protein (Rattus norvegicus, UniProt P16257) (P16257 whole entry, looked up): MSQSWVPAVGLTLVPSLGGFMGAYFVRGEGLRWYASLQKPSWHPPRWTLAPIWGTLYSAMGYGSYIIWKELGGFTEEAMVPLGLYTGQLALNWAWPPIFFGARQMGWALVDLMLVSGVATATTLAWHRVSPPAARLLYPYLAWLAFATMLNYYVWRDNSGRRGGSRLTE

Ki [2] [nM] | logD [4] | Drug uptake [5] [%] | Drug uptake [6] [%] | remaining at 2.5 h [7] [%] | fraction unbound [8] | Drug uptake [9] [%] | remaining at 0.5 h [10] [%] | SMILES | Ki [1] [nM] | Ki [3] [nM]
4.35 | 3.97 |  |  |  |  |  |  | CC[C@H](C)N([11CH3])C(=O)c1cc2ccccc2c(-c2ccccc2Cl)n1 |  | 
0.254 | 3.9 | 3.4 | 63.3 | 99.9 | 0.0015 | 36.7 | 96.5 | CC(=O)N(Cc1ccccc1C(=O)O[11CH3])c1ccccc1Oc1ccccc1 | 0.0978 | 1.4

SMILES | Ki [2] [nM] | logD [4] | Drug uptake [5] [%] | Drug uptake [6] [%] | remaining at 2.5 h [7] [%] | fraction unbound [8] | Drug uptake [9] [%] | remaining at 0.5 h [10] [%] | Ki [1] [nM] | Ki [3] [nM]
COc1ccc(O[11CH3])c(CN(C(C)=O)c2cc(F)ccc2Oc2ccccc2)c1 | 0.23 |  |  |  |  |  |  |  | 0.0726 | 0.242
